Source: PubChem
Tb hexokinase – T. brucei hexokinase 1 inhibition; recombinant TbHK1, G6PDH-coupled NADH A340; inhibition, % at 10 µM; hit rate 0.11% among 220,000; AID 1430;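 active = inhibition of 50% or more in the single-dose primary screen; inactive = inhibition below 50%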
Runt-CBFb FRET – blocks binding of human RUNX1 Runt domain to CBFb. Q01196+Q13951. Cerulean-Runt/Venus-CBFb FRET ratio 530/480, 1 h. inhibition, % at 20 µM. hit rate 0.46% among 220,000. AID 1496;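 active = inhibition over about 50% at 20 µM in the single-dose screen, limit read from the data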;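 also: 0% = DMSO wells and 100% = excess unlabeled CBFb competitor control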
Target sequence (Q01196 whole entry, looked up, the tested form may be a part): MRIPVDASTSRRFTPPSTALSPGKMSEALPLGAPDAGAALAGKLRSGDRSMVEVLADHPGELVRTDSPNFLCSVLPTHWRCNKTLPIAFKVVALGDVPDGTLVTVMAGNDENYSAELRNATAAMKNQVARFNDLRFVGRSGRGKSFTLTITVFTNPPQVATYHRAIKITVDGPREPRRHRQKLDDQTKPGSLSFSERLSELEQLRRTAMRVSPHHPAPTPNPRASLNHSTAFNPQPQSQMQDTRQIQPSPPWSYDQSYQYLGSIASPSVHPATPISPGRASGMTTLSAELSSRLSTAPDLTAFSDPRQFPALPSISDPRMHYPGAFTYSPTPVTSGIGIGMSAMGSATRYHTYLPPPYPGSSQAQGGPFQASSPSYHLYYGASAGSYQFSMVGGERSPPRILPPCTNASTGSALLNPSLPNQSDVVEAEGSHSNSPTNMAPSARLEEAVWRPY
Target sequence (Q13951 whole entry, looked up, the tested form may be a part): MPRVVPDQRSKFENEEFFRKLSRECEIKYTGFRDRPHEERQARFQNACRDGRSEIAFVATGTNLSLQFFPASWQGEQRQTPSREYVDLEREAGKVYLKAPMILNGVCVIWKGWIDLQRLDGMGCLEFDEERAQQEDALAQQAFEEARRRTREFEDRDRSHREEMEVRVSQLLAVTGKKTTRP
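test system = Cerulean-Runt domain fusion protein, energy donor | probe or stimulus = Venus-CBFb binding partner, 100 nM | incubation = two 1 h room-temperature incubations shielded from light | detection = fluorescence energy transfer, 422 nm excitation, 530/480 nm emission | measure = loss of energy transfer signal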
RanGTP-Imp inh – disruptors of Ran-importin-beta complex formation – biochemical, FRET, CFP-Ran, YFP-importin-beta, homogeneous, primary screen. cell-free CFP-Ran/YFP-importin-beta FRET ratio. inhibition, % (concentration not given with the values). hit rate 1.1% among 300,000;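 active = more than half of the replicate wells show a fall in the fluorescence ratio signal beyond about 16%, limit read from the data, passing the limit was not always enough; inconclusive = exactly half of the replicate wells pass the set limit; inactive = fewer than half of replicates pass the limit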;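 also: 0% = DMSO wells and 100% = Ran loaded with GDP instead of GTP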
Hck-Nef inh – inhibitors of human Hck kinase activated by Nef; P08631; Recombinant Hck-YEEI plus Nef, Z-Lyte FRET kinase assay; inhibition, % at 20 µM; hit rate 0.68% among 220,000; AID 463187;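 active = Hck-Nef kinase inhibition above about 50%, limit read from the data; inactive = inhibition below that limit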;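 also: 0% = DMSO with Hck plus Nef and 100% = Hck alone without Nef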
Runt-SMMHC FRET – Runt domain-CBFb-SMMHC interaction inhibition | Q01196+Q13951 | Cerulean-Runt/Venus-CBFb-SMMHC FRET ratio 530/480, 1 h | inhibition, % at 20 µM | hit rate 0.74% among 220,000 | AID 1434;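 active = mean inhibition across duplicate retests at 20 µM reaching about 50%, limit read from the data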;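 also: 0% = DMSO wells and 100% = wells with excess untagged CBFb-SMMHC; inhibitors lower the FRET ratio by blocking Runt binding to CBFb-SMMHC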
p97 ATPase inh – blocks human p97 ATPase activity | P55072 | recombinant p97 ATPase, Kinase-Glo ATP luminescence, 3 h | inhibition, % at 8 µM | hit rate 0.42% among 220,000; in the data active = inhibition above about 15%;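 also: 0% = DMSO vehicle and 100% = wells lacking enzyme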
Numbers without * were called inactive; ? = inconclusive; . = not tested or not shown; + = active, no number. An excerpt weighted towards active compounds, which were near 2.1% of everything screened.

SMILES | Tb hexokinase | Runt-CBFb FRET | RanGTP-Imp inh | Hck-Nef inh | Runt-SMMHC FRET | p97 ATPase inh
Cc1cc(C)c2c3c(sc2n1)C(c1cccc(F)c1)C(C#N)=C(N)O3 (configuration not stated) | -0.4 | 90.3* | 91.1* | -16.2 | 61.6* | -0.5
O=C(Nc1nccs1)c1ccccc1N=Cc1ccccc1 | -3.1 | 18.9 | 6.5 | 5.0 | 58.3* | 3.4
CSC(=S)N/N=C/c1ccc(N(C)C)cc1 | 3.2 | 18.5 | 0.9 | 17.8 | 51.7* | 4.7
Cc1snc2sc(C(=O)c3ccc(Br)cc3)c(N)c12 | 1.0 | 29.9 | -0.8 | -2.4 | -22.2 | 3.9
O=C1c2cccc(OCC(=O)N3CCCc4ccccc43)c2CCN1Cc1ccc(F)cc1 | 45.4 | -1.1 | -1.1 | 0.3 | -1.3 | -5.1
Cc1cc(NC(=O)CCl)n(-c2nc3ccccc3s2)n1 | -4.7 | -4.8 | -0.3 | 58.6* | -0.1 | 9.7
O=C(Nc1cccc(S(=O)(=O)NC2=NCCCCC2)c1)c1cc(-c2ccncc2)nc2ccccc12 | -7.2 | -0.2 | 0.9 | 40.7 | 2.6 | 2.4
COc1cccc(NC(=S)N(CCC(C)C)C2CCN(C(C)=O)CC2)c1 | . | . | 2.8 | . | . | .
O=c1cc(CSc2nc3ccccc3c(=O)[nH]2)c2ccc(O)cc2o1 | 33.1 | 21.1 | 6.5 | 27.4 | 51.9* | 3.0
N=c1c(C(=O)NC2CCCCC2)cc2c(=O)n3ccccc3nc2n1Cc1cccnc1 | . | . | + | . | . | .
CCn1nc(NC(=O)c2ccncc2)c2cc3cc(C)ccc3nc21 | -6.3 | 8.1 | 11.6 | 6.4 | 22.4 | 0.3
COc1cccc(-n2cc(CNCc3cn(C)nc3-c3ccccc3F)cn2)c1 | -4.5 | -0.1 | 64.0* | -6.1 | -2.0 | -3.9
CC(=O)Nc1ccc2ccccc2c1 | -2.5 | 1.7 | 2.0 | -1.9 | 2.7 | -2.5
O=C(O)CN1C(=O)C2C3CC(C2C1=O)C1C(c2ccc(F)cc2)c2sc(=O)[nH]c2SC31 (configuration not stated) | 1.1 | 33.4 | 79.1* | 24.1 | 25.5 | 2.7
CN(C)[C@@H]1C(=O)C(C(=O)NCN2CCCC2)=C(O)[C@@]2(O)C(=O)C3=C(O)c4c(O)cccc4[C@@](C)(O)C3CC12 (some centres not stated) | -7.1 | 8.0 | . | 15.2 | 9.1 | 22.8*
O=c1[nH]c(N/N=C/c2cc3c(cc2[N+](=O)[O-])OCO3)nc2ccccc12 | -19.5 | 11.9 | 5.9 | 38.1 | 2.5 | 7.7
NS(=O)(=O)c1ccc(N2N=C(c3ccccc3)CC2c2ccc(F)cc2)cc1 (configuration not stated) | -18.0 | 4.9 | 0.0 | 60.1* | 23.5 | 5.5
CCc1ccccc1N(CC(=O)Nc1cccnc1)S(=O)(=O)c1ccccc1 | . | . | 5.8 | . | . | .
Cc1cc(/C=C2\SC(=S)N(Cc3ccco3)C2=O)c(C)n1-c1ccccc1 | -11.4 | -18.7 | 21.4* | 1.4 | -106.5 | 5.0
CCOCCCNc1nc2c(-c3ccccc3)nnn2c2ccccc12 | -15.1 | -4.9 | 33.7* | -6.8 | -3.3 | 11.2
Cc1nc2c([nH]1)C1(CCN(Cc3ccccc3)CC1)C(C#N)=C(N)O2 | 1.1 | 17.1 | . | 0.8 | 90.4* | -3.4
O=C(CSc1nc2ncc(Cl)cc2[nH]1)NCC(=O)Nc1ccc(F)c(F)c1F | -6.2 | -0.7 | 7.3 | 61.2* | -0.9 | -2.5
CSc1nccc(N/N=C/c2ccccc2)n1 | . | . | 0.3 | . | . | .
CCCn1nc(C(=O)NNC(=O)Cc2ccc(S(=O)(=O)N3CCOCC3)s2)c2ccccc2c1=O | . | . | 5.1 | . | . | .
CCO/C([O-])=N/c1sn[n+](C)c1C | -23.7 | 0.5 | 0.1 | 17.0 | -2.3 | -0.3
SMILES | Tb hexokinase | Runt-CBFb FRET | RanGTP-Imp inh | Hck-Nef inh | Runt-SMMHC FRET | p97 ATPase inh
COc1ccc(C2=CC(c3c(C)nn(-c4ccccc4)c3Cl)n3nnnc3N2)cc1OC (configuration not stated) | -13.9 | 30.7 | . | 2.2 | 86.1* | 5.8
Cc1cc(NC(=O)c2ccccc2Cl)ccc1NC(=O)c1ccccc1Cl | . | . | 3.4 | . | . | .
O=C(O)c1ccc(Oc2c(C(F)(F)F)oc3cc(O)ccc3c2=O)cc1 | -2.9 | -3.1 | 24.4* | 16.6 | -13.2 | 9.0
CCOc1ccccc1/C=C/c1nc2ccccc2[nH]c1=O | . | . | 70.7* | . | . | .
Oc1ccc(C2=NN(c3ccccc3)C(c3ccc(F)cc3)C2)cc1 (configuration not stated) | . | . | -3.4 | . | . | .
COC(=O)c1ccc2c(c1)C(=O)/C(=C/c1ccc(O)cc1)O2 | -0.5 | -225.7 | 19.1* | 11.0 | -106.2 | -6.0
COC(=O)c1ccc(N2CCN(C)CC2)c(NC(=O)c2cccs2)c1 | . | . | -4.6 | . | . | .
Cc1cccn2c(=O)c3cc(C(=O)NC4CCCCC4)c(=N)n(Cc4ccc(F)cc4)c3nc12 | . | . | -1.9 | . | . | .
CCC(C(=O)N1CCc2cc(OC)c(OC)cc2C1)c1ccccc1 (configuration not stated) | 3.2 | 1.3 | 1.4 | 1.5 | 0.8 | 1.2
CCNC(=O)/C(C#N)=C/c1c(N(Cc2ccccc2)Cc2ccccc2)nc2ccccn2c1=O | -18.5 | 8.3 | 3.7 | 2.8 | 22.3 | 1.3
CCN1CCN(C(=O)c2cc(=O)c3cc(C)ccc3o2)CC1 | . | . | -1.7 | . | . | .
N=c1c(C(=O)NC2CCCCC2)cc2c(=O)n3ccccc3nc2n1CCc1ccccc1 | . | . | 160.7* | . | . | .
CCOC(=O)Cc1nc(-c2ccc(Cl)cc2)n[nH]1 | -5.4 | 0.9 | 4.3 | -8.7 | -0.6 | 0.9
CCCc1cc(Nc2c(C)n(C)n(-c3ccccc3)c2=O)n2c(nc3ccccc32)c1C#N | -9.1 | 26.6 | 107.4* | 0.3 | 44.0 | 4.3
CC1=C(C(=O)Nc2ccc(C(=O)NCCCN3CCCCC3)cc2)SCCO1 | . | . | -4.0 | . | . | .
O=C1CC2(CCN(C(=O)c3ccc(Br)cc3)CC2)Oc2ccccc21 | . | . | 5.9 | . | . | .
O=c1c2ccccc2oc2cc(NCCCn3ccnc3)ccc12 | . | . | 58.2* | . | . | .
N#CCOC(=O)c1c2c(nc3ccccc13)CCC2 | -3.5 | -2.5 | -0.3 | 23.0 | -2.9 | 4.8
CCCCn1c(=O)nc2n(-c3ccc(Cl)cc3)c3ccccc3cc-2c1=O | 3.1 | 103.1* | 59.1* | 3.0 | 82.3* | 3.7
CCN(CC)c1ccc2c(C)c(Cl)c(=O)oc2c1 | -2.4 | 19.7 | 107.7* | + | 91.1* | 0.0
N#C/C(=C\c1ccccc1OCC(=O)O)c1nc2ccccc2[nH]1 | . | . | 3.0 | . | . | .
Cc1c2c(n3c(nc4ccccc43)c1C#N)N(CCN1CCOCC1)CC2 | 3.3 | . | 111.5* | 75.5* | . | 7.5
C=CCc1cc(OC)ccc1OCCN1CC(C)OC(C)C1 (configuration not stated) | . | . | -2.3 | . | . | .
CCOC(=O)c1c2ccc(OCC(=O)N/N=C/c3ccc(Cl)cc3)cc2n2ccccc12 | -1.7 | . | 41.2* | 13.4 | -61.7 | 1.6
COc1cccc(N2CCN(C(=O)c3oc4ccccc4c3NC(=O)CCc3cc(OC)no3)CC2)c1 | . | . | 21.1 | . | . | .
O=c1[nH]c2c(s1)C(c1ccc(O)cc1)C1C3CCC(C3)C1S2 (configuration not stated) | 0.4 | 16.5 | -2.4 | 0.6 | 10.8 | 1.2
